Values after ≈ are worked out from the molar mass of the structure shown. Active and inactive are the calls of the source. The calls are words filed in the database; no cut-off is given here.
Experiments:
P388 = experiment: Cytotoxicity against mouse P388 cells by MTT assay; assay type: functional; details: read-out: ED50 (the source's name)
Procedure, shortened: (§1)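 Modified MTT colorimetric assay on P-388 mouse lymphocytic leukemia, HT-29 and A549 tumor cells; read-out ED50. Mithramycin as positive control.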

HT-29 = experiment: Cytotoxicity against human HT-29 cells by MTT assay; assay type: functional; details: read-out: ED50 (the source's name); procedure, shortened: as §1
A549 = experiment: Cytotoxicity against human A549 cells by MTT assay; assay type: functional; details: read-out: ED50 (the source's name); procedure, shortened: as §1
Human betaherpesvirus 5 = experiment: Antiviral activity against HCMV infected in HEL cells assessed as inhibition of virus-induced cytopathic effect after 7 days; assay type: functional, organism-based; details: Human betaherpesvirus 5, HEL, 168 h; for EC50: read-out: ED50 (the source's name)
Procedure, shortened: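 Confluent human embryonic lung (HEL) cells preincubated 1 h with or without various compound concentrations, then infected with HCMV at 1000 pfu per well. IC50 taken as concentration reducing virus-induced cytopathic effect by 50% after seven days versus untreated control.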

RAW264.7 [1] = experiment: Antiinflammatory activity in mouse RAW264.7 cells assessed as inhibition of LPS-induced COX2 expression at 10 uM by immunoblot analysis; assay type: functional
Procedure, shortened: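 Murine RAW 264.7 macrophages cultured in DMEM with 10% heat-inactivated FBS at 37 °C, 5% CO2. Cells were stimulated with LPS with or without compound. COX-2 protein was measured by immunoblot, with β-actin as housekeeping reference, and expressed as % of LPS-stimulated control cells. Statistics: one-way ANOVA, Student–Newman–Keuls post hoc test, P<0.05.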

RAW264.7 [2] = experiment: Antiinflammatory activity in mouse RAW264.7 cells assessed as inhibition of LPS-induced iNOS expression at 10 uM by immunoblot analysis

Structure (SMILES) | EC50 (P388) | EC50 (HT-29) | EC50 (A549) | IC50 (Human betaherpesvirus 5) | Activity (RAW264.7 [1]) | inhibition at 10 µM (RAW264.7 [2]) | EC50 (Human betaherpesvirus 5)
C=C(C)[C@H]1C/C=C2/C(=O)O[C@H](C[C@@]3(C)CC(=O)[C@@H](CC(=O)C1)O3)[C@H]2O | > 20 µg/mL | > 20 µg/mL | > 20 µg/mL | 1.9 µg/mL (≈ 5.45 µM) | inactive | 10.2% | 
C=C(C)[C@H]1CC[C@]23O[C@H]2[C@@H](C[C@@]2(C)CC(=O)[C@@H](CC(=O)C1)O2)OC3=O | > 20 µg/mL | > 20 µg/mL | > 20 µg/mL |  | inactive | 47.2% | > 50 µg/mL
C=C(C)[C@@H]1CC(=O)C[C@H]2O[C@](C)(CC2=O)C[C@H]2OC(=O)[C@@]3(O[C@H]23)[C@@H](O)C1 | > 20 µg/mL | > 20 µg/mL | > 20 µg/mL |  | inactive | 56.3% | > 50 µg/mL
C=C(C)[C@H]1C/C=C2/C(=O)O[C@H](C[C@@]3(C)CC(=O)[C@H](CC(=O)C1)O3)[C@H]2O | > 20 µg/mL | > 20 µg/mL | > 20 µg/mL |  | inactive | 17.4% | > 50 µg/mL
C=C(C)[C@H]1CCC2=C[C@@H](C[C@@]3(C)CC(=O)[C@H](CC(=O)C1)O3)OC2=O | > 20 µg/mL | > 20 µg/mL | > 20 µg/mL |  |  |  | > 50 µg/mL
C=C(C)[C@H]1C/C=C(/C(=O)OC)CC(=O)C[C@@]2(C)CC(=O)[C@H](CC(=O)C1)O2 | > 20 µg/mL | > 20 µg/mL | > 20 µg/mL |  |  |  | > 50 µg/mL
C=C(C)[C@@H]1CC(=O)C[C@]23O[C@]4(C)C[C@H]5OC(=O)[C@H]([C@H]5[C@H]4C2=O)[C@H]3C1 | > 20 µg/mL | > 20 µg/mL | > 20 µg/mL |  |  |  | > 50 µg/mL
C=C(C)[C@H]1CCC2=C[C@@H](C[C@@]3(C)CC(=O)[C@@H](CC(=O)C1)O3)OC2=O | > 20 µg/mL | > 20 µg/mL | > 20 µg/mL |  |  |  | > 50 µg/mL
C=C(C)[C@@H]1CC(=O)[C@H]2[C@H](C1)[C@@H]1C(=O)O[C@@H]3C[C@@]4(C)O[C@@H]2C(=O)[C@@H]4[C@H]13 | > 20 µg/mL | > 20 µg/mL | > 20 µg/mL |  |  |  | > 50 µg/mL
O=C(/C=C/c1ccc(O)c(O)c1)OCCc1ccccc1 [CAFFEIC ACID PHENETHYL ESTER] |  |  |  |  |  | 1.5% | 
C=C(C)[C@@H]1CC(=O)C[C@H]2O[C@](C)(CC2=O)C[C@@H](O)[C@@H]2O[C@]2(C(=O)OC)[C@@H](O)C1 [GYROSANIN A] | 3.6 µg/mL (≈ 9.08 µM) | > 20 µg/mL | > 20 µg/mL |  | inactive | 66.9% | > 50 µg/mL
C=C(C)[C@H]1C/C=C2/C(=O)O[C@H](C/C(C)=C/C(=O)[C@@H](O)CC(=O)C1)[C@H]2O [GYROSANOLIDE A] | > 20 µg/mL | > 20 µg/mL | > 20 µg/mL |  | inactive | 55.2% | > 50 µg/mL
C=C(C)[C@H]1C/C=C2/C(=O)O[C@H](C/C(C)=C\C(=O)[C@@H](O)CC(=O)C1)[C@H]2O [GYROSANOLIDE B] | > 20 µg/mL | > 20 µg/mL | > 20 µg/mL |  | inactive | 18.6% | > 50 µg/mL
C=C(C)[C@H]1C/C=C2/C(=O)O[C@H](C/C(C)=C/C(=O)[C@H](OC)CC(=O)C1)[C@H]2O [GYROSANOLIDE C] | > 20 µg/mL | > 20 µg/mL | > 20 µg/mL |  | inactive | 10.6% | > 50 µg/mL
C=C(C)[C@H]1CCC2=C[C@@H](C/C(C)=C/C(=O)[C@H](O)CC(=O)C1)OC2=O [GYROSANOLIDE D] | > 20 µg/mL | > 20 µg/mL | > 20 µg/mL |  |  |  | > 50 µg/mL
C=C(C)[C@H]1CCC2=C[C@H](C[C@@]3(C)CC(=O)[C@@H](CC(=O)C1)O3)OC2=O [GYROSANOLIDE E] | > 20 µg/mL | > 20 µg/mL | > 20 µg/mL |  |  |  | > 50 µg/mL
C=C(C)[C@@H]1CC(=O)C[C@@H]2O[C@](C)(CC2=O)C[C@@H]2C=C(C(=O)O2)[C@@H](O)C1 [GYROSANOLIDE F] | > 20 µg/mL | > 20 µg/mL | > 20 µg/mL |  |  |  | > 50 µg/mL
CO[C@H](C(=O)[C@@H](O)[C@@H](C)O)[C@@H]1Cc2cc3cc(O[C@H]4C[C@@H](O[C@@H]5C[C@@H](O)[C@H](O)[C@@H](C)O5)[C@H](O)[C@@H](C)O4)c(C)c(O)c3c(O)c2C(=O)[C@H]1O[C@H]1C[C@@H](O[C@@H]2C[C@@H](O)[C@@H](O[C@@H]3C[C@](C)(O)[C@H](O)[C@@H](C)O3)[C@@H](C)O2)[C@H](O)[C@@H](C)O1 [PLICAMYCIN] | 0.06 µg/mL (≈ 0.0553 µM) | 0.08 µg/mL (≈ 0.0737 µM) | 0.07 µg/mL (≈ 0.0645 µM) |  |  |  | 
C=C(C)[C@@H]1CC(=O)CC2=C(C1)[C@@H]1C(=O)O[C@@H]3C[C@](C)(O)[C@H](C2=O)[C@H]13 [SCABROLIDE A] | > 20 µg/mL | > 20 µg/mL | > 20 µg/mL |  |  |  | > 50 µg/mL
C=C(C)[C@@H]1CC(=O)CC2=C(C1)[C@@H]1C(=O)O[C@@H]3CC(C)=C(C2=O)[C@H]13 [YONAROLIDE] | > 20 µg/mL | > 20 µg/mL | > 20 µg/mL |  |  |  | > 50 µg/mL

Reference: ChEMBL document CHEMBL1157809, “Bioactive norditerpenoids from the soft coral Sinularia gyrosa” (Bioorg Med Chem, 2010)
